Assay results reported in PubChem BioAssay AID602315 (Southern Research Specialized Biocontainment Screening …, 2012).
pIC50: −log10 of the molar value. Records with an inconclusive call do not appear. Activity calls are given as the source filed them.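 The calls were made as follows: active = inhibition of 30% or more at any tested concentration; inactive = the rest, inconclusive results apart.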

Target: M1-family alanyl aminopeptidase (Plasmodium falciparum 3D7)
Assay: PfM1AAP aminopeptidase inhibitors, dose response, counter-screen for PfM17LAP inhibitor project, biochemical, QFRET, set 3 (AID 602315)
Conditions: recombinant PfM1AAP, H-Leu-NHMec fluorogenic cleavage; for inhibition: at 100 µM (top of the series)
Outline: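 system = recombinant PfM1AAP enzyme | input = PfM1AAP enzyme at 5 µg/mL final | medium = 50 mM Tris-HCl buffer pH 7.5, 2 mM CoCl2, 2% DMSO | compound = 10 doses, 100–0.2 µM, 1:2 steps | schedule = 90 min reaction, room temperature | signal = fluorescence, ex 370/em 460 nm | benchmarks = enzyme-free wells as background reference | repeats = triplicate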

pIC50 | inhibition | Structure (SMILES)
– | inactive | CCCCOc1cccc(CC(=O)OC)c1
4.59 | – | CCCCOc1cccc(CC(=O)NO)c1
– | inactive | CCCCOc1ccc(C(C)(C)C(=O)O)cc1
– | inactive | O=C(NO)c1ccc2ccccc2c1
– | inactive | CCCCOc1ccc(CN(O)C(C)=O)cc1
– | inactive | CN(C)CCOc1ccc(CC(=O)O)cc1
– | inactive | CCCCOc1ccc(C(C)C(=O)O)cc1 (stereo not drawn)
– | inactive | CCCCOc1ccc(CN(O)C(=O)c2ccccc2)cc1

The next lines start with the compound.

Structure (SMILES) | pIC50 | inhibition
CCC(C)Oc1ccc(CC(=O)NO)cc1 (stereo not drawn) | 4.69 | –
CCCCOc1ccc(C(C)(C)C(=O)NO)cc1 | – | inactive
CCCOc1ccc(CC(=O)NO)cc1 | 4.78 | –
CCCCOc1ccc(C(C)C(=O)OC)cc1 (stereo not drawn) | – | inactive
CCCCOc1ccc(C(C)C(=O)NO)cc1 (stereo not drawn) | 4.55 | –
